According to ChEMBL document CHEMBL1122788, “Quantitative relationships between alpha-adrenergic activity and binding affinity of alpha-adrenoceptor agonists and antagonists” (J Med Chem, 1984):
Where a name gives a salt, the structure may show the parent alone.

Columns and labels:
[1] = Apparent partion coefficient of compound was evaluated in octanol/buffer at pH of 7.4 at 37 degree Centigrade; format: physicochemical; details: pH 7.4
[2] = biological target: T1, Adrenergic receptor alpha-2 (Rattus norvegicus, UniProt P22086+P19328+P22909); assay: Binding affinity against alpha-2 adrenergic receptor is the ability to inhibit the specific [3H]clonidine binding (0.4 nM) to rat isolated brain membranes by 50% was reported.; set-up: species or system Membrane
T1 sequence (P22086 whole entry): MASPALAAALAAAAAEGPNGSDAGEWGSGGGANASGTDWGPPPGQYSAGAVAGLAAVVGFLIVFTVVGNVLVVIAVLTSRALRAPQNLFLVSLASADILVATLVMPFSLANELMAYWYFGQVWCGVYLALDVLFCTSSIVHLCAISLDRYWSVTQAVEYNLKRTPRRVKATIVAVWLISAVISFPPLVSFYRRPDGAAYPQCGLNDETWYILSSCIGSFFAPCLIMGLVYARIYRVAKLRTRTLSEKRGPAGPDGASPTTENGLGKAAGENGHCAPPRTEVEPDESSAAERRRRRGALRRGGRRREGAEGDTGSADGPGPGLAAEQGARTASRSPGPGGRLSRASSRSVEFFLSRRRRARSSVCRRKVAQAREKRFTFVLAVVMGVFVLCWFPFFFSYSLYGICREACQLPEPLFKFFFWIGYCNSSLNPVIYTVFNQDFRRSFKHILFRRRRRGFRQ
T1 sequence (P19328 whole entry): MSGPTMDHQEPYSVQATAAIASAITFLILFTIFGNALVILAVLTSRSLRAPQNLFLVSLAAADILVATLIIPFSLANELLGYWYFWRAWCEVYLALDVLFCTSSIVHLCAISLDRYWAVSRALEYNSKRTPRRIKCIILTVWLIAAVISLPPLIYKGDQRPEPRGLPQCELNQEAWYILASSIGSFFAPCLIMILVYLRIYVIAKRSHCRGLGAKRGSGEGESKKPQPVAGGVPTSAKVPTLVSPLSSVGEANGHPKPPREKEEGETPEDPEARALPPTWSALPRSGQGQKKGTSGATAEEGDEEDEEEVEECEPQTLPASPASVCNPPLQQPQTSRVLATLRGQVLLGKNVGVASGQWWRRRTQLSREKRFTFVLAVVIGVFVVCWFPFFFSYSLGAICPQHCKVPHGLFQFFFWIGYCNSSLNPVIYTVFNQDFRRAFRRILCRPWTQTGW
T1 sequence (P22909 whole entry): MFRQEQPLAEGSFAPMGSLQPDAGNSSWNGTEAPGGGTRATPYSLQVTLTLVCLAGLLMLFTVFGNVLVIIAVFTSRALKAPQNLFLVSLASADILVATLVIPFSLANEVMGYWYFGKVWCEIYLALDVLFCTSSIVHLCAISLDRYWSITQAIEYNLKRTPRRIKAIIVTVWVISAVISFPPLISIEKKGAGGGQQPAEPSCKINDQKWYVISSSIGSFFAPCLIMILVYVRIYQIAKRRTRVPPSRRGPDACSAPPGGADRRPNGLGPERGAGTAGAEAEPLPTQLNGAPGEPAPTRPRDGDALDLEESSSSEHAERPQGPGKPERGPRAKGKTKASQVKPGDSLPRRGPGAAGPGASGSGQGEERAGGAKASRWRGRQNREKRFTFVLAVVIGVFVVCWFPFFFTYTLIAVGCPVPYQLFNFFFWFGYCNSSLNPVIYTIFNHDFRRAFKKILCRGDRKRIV
Summary of the method: (§1)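 Whole rat brain (minus cerebellum) from male Wistar rats (200–250 g), homogenized in ice-cold 50 mM Tris-HCl pH 7.7 and washed twice at 50000g. […] Bound ligand was collected by rapid filtration and counted. IC50 was derived by log-probit analysis.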

Rattus norvegicus [3] = assay: Hypertensive activity (increase in arterial pressure to 60 mmHg)) after i.v. administration to pithed rats.
[4] = biological target: T2, Adrenergic receptor alpha-1 (Rattus norvegicus, UniProt P15823+P23944+P43140); assay: Binding affinity against alpha-1 adrenergic receptor is the ability to inhibit the specific [3H]prazosin binding (0.2 nM) to rat isolated brain membranes by 50% was reported.
T2 sequence (P15823 whole entry): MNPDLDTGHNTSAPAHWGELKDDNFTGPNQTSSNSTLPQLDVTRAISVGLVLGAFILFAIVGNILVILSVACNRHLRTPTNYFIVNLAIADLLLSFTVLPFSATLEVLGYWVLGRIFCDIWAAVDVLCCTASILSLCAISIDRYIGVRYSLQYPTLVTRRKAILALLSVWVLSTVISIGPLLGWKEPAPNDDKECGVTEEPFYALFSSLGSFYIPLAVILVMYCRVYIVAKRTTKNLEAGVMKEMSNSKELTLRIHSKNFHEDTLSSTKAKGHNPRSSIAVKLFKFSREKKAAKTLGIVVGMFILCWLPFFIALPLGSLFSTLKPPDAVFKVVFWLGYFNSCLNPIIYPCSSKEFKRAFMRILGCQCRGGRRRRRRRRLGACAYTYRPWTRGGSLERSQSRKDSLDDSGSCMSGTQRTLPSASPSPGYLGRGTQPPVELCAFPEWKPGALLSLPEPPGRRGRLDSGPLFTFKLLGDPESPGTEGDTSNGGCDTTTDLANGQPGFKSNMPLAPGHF
T2 sequence (P23944 whole entry): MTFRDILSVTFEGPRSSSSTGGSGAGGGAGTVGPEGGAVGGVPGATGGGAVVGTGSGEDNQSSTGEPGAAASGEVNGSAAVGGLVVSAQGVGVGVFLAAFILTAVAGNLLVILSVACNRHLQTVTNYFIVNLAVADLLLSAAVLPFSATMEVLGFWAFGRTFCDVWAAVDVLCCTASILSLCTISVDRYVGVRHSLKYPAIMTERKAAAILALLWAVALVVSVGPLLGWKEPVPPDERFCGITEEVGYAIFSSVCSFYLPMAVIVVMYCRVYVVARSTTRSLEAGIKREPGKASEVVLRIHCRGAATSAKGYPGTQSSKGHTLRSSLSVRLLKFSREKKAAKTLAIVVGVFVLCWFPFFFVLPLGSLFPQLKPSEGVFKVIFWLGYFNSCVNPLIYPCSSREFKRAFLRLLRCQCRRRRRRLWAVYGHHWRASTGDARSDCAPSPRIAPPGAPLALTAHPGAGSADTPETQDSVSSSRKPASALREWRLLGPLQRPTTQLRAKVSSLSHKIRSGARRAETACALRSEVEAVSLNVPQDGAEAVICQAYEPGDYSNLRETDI
T2 sequence (P43140 whole entry): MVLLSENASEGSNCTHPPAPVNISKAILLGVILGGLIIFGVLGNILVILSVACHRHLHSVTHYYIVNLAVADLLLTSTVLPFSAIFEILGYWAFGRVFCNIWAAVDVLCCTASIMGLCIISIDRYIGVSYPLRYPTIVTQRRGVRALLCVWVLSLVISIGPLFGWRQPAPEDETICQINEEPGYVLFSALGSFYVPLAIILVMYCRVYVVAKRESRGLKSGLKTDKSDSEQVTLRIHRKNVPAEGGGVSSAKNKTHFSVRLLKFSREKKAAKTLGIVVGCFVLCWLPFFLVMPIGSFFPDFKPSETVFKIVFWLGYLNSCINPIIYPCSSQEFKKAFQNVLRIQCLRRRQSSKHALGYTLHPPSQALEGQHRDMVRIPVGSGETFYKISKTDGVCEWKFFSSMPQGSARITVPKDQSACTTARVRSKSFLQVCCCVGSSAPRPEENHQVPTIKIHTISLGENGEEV

[5] = biological target: T1, Adrenergic receptor alpha-2; assay: 50% inhibition of specific [3H]clonidine binding (0.4 nM) to Alpha-2 adrenergic receptors in rat isolated brain membranes; format: cell membranes, Membrane
Summary of the method: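 Whole rat brain (minus cerebellum) from male Wistar rats (200–250 g), homogenized in ice-cold 50 mM Tris-HCl pH 7.7 and washed twice at 50000g. Bound ligand was collected by rapid filtration and counted. IC50 was derived by log-probit analysis.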

Rattus norvegicus [6] = assay: Hypotensive activity (25% decrease in arterial pressure) after i.v. administration to anesthetized normotensive rats.
[7] = biological target: T1, Adrenergic receptor alpha-2; assay: Binding affinity against Alpha-2 adrenergic receptor is the ability to inhibit the specific [3H]-clonidine binding (0.4 nM) to rat isolated brain membranes by 50% was reported; 5.9*10e-8; format: tissue-based, Membrane
[8] = biological target: T2, Adrenergic receptor alpha-1; assay: Binding affinity against alpha-1 adrenergic receptor is the ability to inhibit the specific [3H]prazosin binding (0.2 nM) to rat isolated brain membranes by 50% was reported; 8.9*10e-7; format: tissue-based, Membrane
[9] = biological target: T1, Adrenergic receptor alpha-2; assay: Binding affinity against Alpha-2 adrenergic receptor is the ability to inhibit the specific [3H]clonidine binding (0.4 nM) to rat isolated brain membranes by 50% was reported; 2.5*10e-8; format: tissue-based, Membrane
[10] = biological target: T2, Adrenergic receptor alpha-1; assay: Binding affinity against alpha-1 adrenergic receptor is the ability to inhibit the specific [3H]-prazosin binding (0.2 nM) to rat isolated brain membranes by 50% was reported; 5*10e-4; format: tissue-based, Membrane
Summary of the method: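 Brain membranes were prepared from male Wistar rats (200–250 g, cerebellum removed) in ice-cold 50 mmol/L Tris-HCl, pH 7.7, with two 50000g spins, and used at 1 mg/mL protein (Lowry). […] Bound label was collected by vacuum filtration and counted. IC50 came from log probit analysis.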

[11] = biological target: T1, Adrenergic receptor alpha-2; assay: Binding affinity against Alpha-2 adrenergic receptor is the ability to inhibit the specific [3H]clonidine binding (0.4 nM) to rat isolated brain membranes by 50% was reported; 9.1*10e-9; format: tissue-based, Membrane; summary of the method: as §1
[12] = biological target: T2, Adrenergic receptor alpha-1; assay: Binding affinity against alpha-1 adrenergic receptor is the ability to inhibit the specific [3H]-prazosin binding (0.2 nM) to rat isolated brain membranes by 50% was reported; 4.85*10e-6; format: tissue-based, Membrane
Summary of the method: (§2)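 Whole rat brain (minus cerebellum) from male Wistar rats (200–250 g), homogenized in ice-cold 50 mM Tris-HCl pH 7.7 and washed twice at 50000g. […] Bound ligand was collected by filtration and counted. IC50 was derived by log-probit analysis.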

[13] = biological target: T1, Adrenergic receptor alpha-2; assay: Binding affinity against Alpha-2 adrenergic receptor is the ability to inhibit the specific [3H]clonidine binding (0.4 nM) to rat isolated brain membranes by 50% was reported; 1.6*10e-8; set-up: species or system Membrane; summary of the method: as §1
[14] = biological target: T1, Adrenergic receptor alpha-2; assay: Binding affinity against Alpha-2 adrenergic receptor is the ability to inhibit the specific [3H]clonidine binding (0.4 nM) to rat isolated brain membranes by 50% was reported; 1.4*10e-7; format: tissue-based, Membrane; summary of the method: as §1
[15] = biological target: T2, Adrenergic receptor alpha-1; assay: Binding affinity against alpha-1 adrenergic receptor is the ability to inhibit the specific [3H]prazosin binding (0.2 nM) to rat isolated brain membranes by 50% was reported; 6.1*10e-5; format: tissue-based, Membrane
[16] = biological target: T2, Adrenergic receptor alpha-1; assay: Binding affinity against alpha-1 adrenergic receptor is the ability to inhibit the specific [3H]prazosin binding (0.2 nM) to rat isolated brain membranes by 50% was reported; 5.8*10e-7; format: tissue-based, Membrane; summary of the method: as §2

Row | SMILES | pC60 (Rattus norvegicus [3]) [uM kg-1] | IC50 [4] [µM] | IC50 [5] [µM] | pC25 (Rattus norvegicus [6]) [uM kg-1] | also measured
1 | FC(F)(F)c1ccc(Cl)c(NC2=NCCN2)c1 | 1.21 | 0.47 | – | – | logD [1]: 1.54; IC50 [2]: 0.15 µM
2 | CCCN(CCC)C1CCc2c(ccc(O)c2O)C1 (stereo not given) | 0.54 | 15 | 0.08 | – | –
3 | Oc1ccc(NC2=NCCN2)cc1O | 2.44 | 5.1 | – | – | IC50 [2]: 0.014 µM
4 | CN(C)C1CCc2c(ccc(O)c2O)C1 (stereo not given) | 1.2 | 39 | 0.017 | – | –
5 | CCCN(CCC)C1CCc2cc(O)c(O)cc2C1 (stereo not given) | 0.36 | 24 | 0.087 | – | –
6 | CCCN(CCC)C1CCc2ccc(O)cc2C1 (stereo not given) | -0.09 | 18 | 1.2 | – | –
7 | CCCN(CCC)C1CCc2c(O)cccc2C1 (stereo not given) [5-OH-DPAT] | -0.13 | 18 | 0.85 | – | –
8 | CNCC(O)c1cccc(NS(C)(=O)=O)c1 (stereo not given) [AMIDEPHRINE MESYLATE] | 1.36 | 40 | 1.9 | – | –
9 | Brc1c(NC2=NCCN2)ccc2nccnc12 [BRIMONIDINE] | – | – | – | 1.55 | –
10 | c1ccc(C2CC2)c(OCC2=NCCN2)c1 [CIRAZOLINE] | 2.36 | – | – | – | logD [1]: 0.53; IC50 [7]: 0.059 µM; IC50 [8]: 0.89 µM
11 | Clc1cccc(Cl)c1NC1=NCCN1 [CLONIDINE] | 1.78 | – | – | 2.04 | –
12 | N=C(N)N/N=C/c1c(Cl)cccc1Cl [GUANABENZ] | 0.93 | – | 0.0017 | – | –
13 | COc1ccc(OC)c(C(O)C(C)N)c1 (stereo not given) [METHOXAMINE] | 0.75 | 170 | 3.6 | – | –
14 | c1ccc2c(CC3=NCCN3)cccc2c1 [NAPHAZOLINE] | 1.83 | – | – | 0.95 | –
15 | Cc1cc(C(C)(C)C)c(O)c(C)c1CC1=NCCN1 [OXYMETAZOLINE] | 2.24 | – | – | – | logD [1]: -0.32
16 | CNC[C@H](O)c1cccc(O)c1 [PHENYLEPHRINE] | 1.55 | – | – | – | –
17 | C=CCN1CCc2nc(N)sc2CC1 [TALIPEXOLE] | 0.69 | – | – | 1.43 | IC50 [9]: 0.025 µM; IC50 [10]: 500 µM
18 | Cc1csc(Cl)c1NC1=NCCN1 [TIAMENIDINE] | 1.2 | – | – | 0.69 | IC50 [11]: 0.0091 µM; IC50 [12]: 4.85 µM
19 | c1cc2c(c(NC3=NCCN3)c1)CCCC2 [TRAMAZOLINE] | 1.8 | – | – | 0.55 | IC50 [13]: 0.016 µM
20 | Cc1cccc(C)c1NC1=NCCCS1 [XYLAZINE] | -0.02 | – | – | 0.62 | IC50 [14]: 0.14 µM; IC50 [15]: 61 µM
21 | Cc1cc(C(C)(C)C)cc(C)c1CC1=NCCN1 [XYLOMETAZOLINE] | 1.12 | – | – | 0.26 | IC50 [16]: 0.58 µM
